Data set [1] is described as follows: Mouse liver microsome stability assay. The format is in vitro ADME. The note with it: percentage remaining relative to t0.
The nature of data set [2]: Stability control without microsomes. The format is physicochemical. The note with it: microsomes replaced with PBS, percentage remaining relative to t0.
Data set [3] in a line: in vivo blood-brain barrier permeability. The note with it: CD-1 IGS, mouse, brain and serum, iv, 25 mg/kg.
A short description of data set [4]: Assessment of hematological toxicity. The note with it: single IV dose 125 mg/kg, 7 days post-treatment. It is filed as in vivo, mouse. The essentials:
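Mice received a single IV dose of 125 mg/kg test compound. Whole blood was collected 7 days post-dose and a complete blood count run per mouse (total WBC, lymphocytes, neutrophils). Four mice per cohort; error is SEM. Groups were compared with control by two-tailed two-sample Student's t test assuming equal variance.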

The test system of the next data set is U87 cells. Kind of data set: O6-methyldeoxyguanosine quantitation. The format is cell-based, human. The note with it: 100 or 1000 μM, 8 h. The essentials:
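U87 cells were treated with 100 or 1000 μM test compound for 8 h. Genomic DNA was isolated, quantified and hydrolysed to deoxyribonucleosides. O6-methyldeoxyguanosine was quantitated by LC-MS/MS and expressed per 10 μg DNA.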

A further data set concerns human GBM cell lines. The experiment in a line: Panel of human GBM cell lines, viability. It is filed as cell-based.
The conditions of data set [5]: cited from earlier work.
Data set [6] in a line: Hydrolytic stability in PBS. The note with it: pH 7.4, t1/2 in PBS, PBS pH 7.4, 37 °C. It is filed as physicochemical.

Where two headings read alike, the source gives them in different places.

In the case of `CCCCN(CCCC)C(=O)c1ncn2c(=O)n(C)nnc12` [Compound 7], the “stability (2 h, microsomes)” value in data set [1] stood at 1 ± 1%. In data set [2], the “stability (2 h, no microsomes)” value is listed as 98 ± 3%.
In general, Kp refers to tissue or fluid exposure divided by exposure in the circulation. The term IC50 denotes the midpoint of a concentration-inhibition curve. Regarding `Cn1nnc2c(C(N)=O)ncn2c1=O` [TMZ, temozolomide], the “stability (2 h, microsomes)” value in data set [1] was 87 ± 6%. The “stability (2 h, no microsomes)” value in data set [2] is listed as 86 ± 4%. Moreover, in data set [3], the Kp at 5 min stood at 0.23 ± 0.03. Further, the “myelosuppression / white blood cell count” value in data set [4] is given as “white blood cell (WBC) depletion relative to control mice”. Also, the “concentration of O6-methylated deoxyguanosine” value in the data set on U87 cells is recorded as “Dose dependent increases”. Besides, the results for the IC50 with human GBM cell lines (read-out: IC50 in cell lines with negligible MGMT expression) and in the data set on human GBM cell lines (read-out: IC50 in cell lines with significant MGMT expression) were no more than 50 µM and greater than 300 µM, respectively. Further, in data set [5] (humans), the half-life in humans was roughly 2 h. The “half-life in vivo and in aqueous solutions in vitro” value in data set [5] (in vivo and in aqueous solutions in vitro) is listed as roughly 2 h.
Take `CCN(CC)C(=O)c1ncn2c(=O)n(C)nnc12` [Compound 6]: in data set [1], the “stability (2 h, microsomes)” value came to 81 ± 1%. In addition, the “stability (2 h, no microsomes)” value in data set [2] stood at 95 ± 2%.
For `Cn1nnc2c(-c3ccccc3)ncn2c1=O` [Compound 23] the same measures were 44 ± 2% and 103 ± 5%.
For `Cn1nnc2c(Cl)ncn2c1=O` [Compound 19] the same measures were 91 ± 3% and 91 ± 1%.
For orientation: half-life means the time in which the quantity being followed falls by half. Take `Cc1ncn2c(=O)n(C)nnc12` [Compound 14]: the half-life in data set [6] was 40 h.
